Values after ≈ are worked out from the molar mass of the structure shown.
Tests used:
[1] = test system: Staphylococcus aureus; assay: Antibacterial activity against Staphylococcus aureus expressing NorA by double-dilution technique; type: functional
Outline: (§1)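 Double-dilution series of each compound against each strain, reported as MIC. Runs done in duplicate or triplicate.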

[2] = test system: Mycolicibacterium smegmatis; assay: Antibacterial activity against Mycobacterium smegmatis str. MC2 155 by double-dilution technique; type: functional
[3] = test system: Bacillus anthracis; assay: Antibacterial activity against Bacillus anthracis 34F2 Sterne by double-dilution technique; type: functional; outline: as §1
[4] = test system: Haemophilus influenzae; assay: Antibacterial activity against Haemophilus influenzae ATCC 51907 by double-dilution technique; type: functional
Outline: (§2)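 MIC measured against each bacterial strain using a double-dilution series of each compound. Every determination was run in duplicate or triplicate.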

[5] = test system: Staphylococcus aureus; assay: Antibacterial activity against Staphylococcus aureus ATCC 29213 by double-dilution technique; type: functional; outline: as §1
[6] = test system: Staphylococcus epidermidis; assay: Antibacterial activity against biofilm negative Staphylococcus epidermidis ATCC 12228 by double-dilution technique; type: functional; outline: as §2
[7] = test system: Escherichia coli; assay: Antibacterial activity against Escherichia coli MC1061 by double-dilution technique; type: functional; outline: as §1
[8] = test system: Bacillus subtilis; assay: Antibacterial activity against Bacillus subtilis 168 harboring AAC(6')/APH(2'')-pRB374 by double-dilution technique; type: functional
[9] = test system: Bacillus subtilis; assay: Antibacterial activity against Bacillus subtilis 168 by double-dilution technique; type: functional; outline: as §1
[10] = test system: Escherichia coli; assay: Inhibition of protein synthesis in Escherichia coli S30 extracts after 90 mins by coupled transcription/translation assay; type: functional; details: 1.5 h
Outline: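 E. coli extract coupled transcription/translation with luciferase reporter. Reactions with varying compound concentrations ran 90 min at 37 °C, were chilled on ice, then diluted in Tris-phosphate pH 7.8 buffer containing DTT, glycerol, Triton X-100 and BSA. Luminescence was read immediately after adding luciferase reagent. IC50 came from concentration-response fits of at least two independent experiments.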

[11] = test system: Listeria monocytogenes; assay: Antibacterial activity against Listeria monocytogenes ATCC 19115 by double-dilution technique; type: functional; outline: as §1
[12] = test system: Bacillus cereus; assay: Antibacterial activity against Bacillus cereus ATCC 11778 by double-dilution technique; type: functional; outline: as §2
[13] = test system: Streptococcus pyogenes; assay: Antibacterial activity against Streptococcus pyogenes Serotype M12 MGAS9429 by double-dilution technique; type: functional; outline: as §2
[14] = Drug metabolism assessed as aminoglycoside 2'-N-acetyltransferase Ic (unknown origin)-mediated conversion at 100 uM by micro plate reader analysis relative to tobramycin; type: ADME
Outline: (§3)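 Ellman assay: CoASH release coupled to DTNB (2 mM), read at 412 nm every 30 s for 1 h at 25 °C. Compound at 100 μM. Conditions by enzyme: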

[15] = Drug metabolism assessed as aminoglycoside 3-N-acetyltransferase AAC(3)-IV (unknown origin)-mediated conversion at 100 uM by micro plate reader analysis relative to tobramycin; type: ADME; outline: as §3
[16] = Drug metabolism assessed as enhanced intracellular survival protein (unknown origin)-mediated conversion at 100 uM by micro plate reader analysis relative to tobramycin; type: ADME; outline: as §3

CCC[C@@H]1C[C@@H](C(=O)N[C@H]([C@H]2O[C@H](SC)[C@H](O)[C@@H](O)[C@H]2O)[C@@H](C)SCCOCCSSCCOCCSCC(=O)N[C@@H](CO)[C@H](O)c2ccc([N+](=O)[O-])cc2)N(C)C1
MIC [1]: < 0.3 µg/mL
MIC [2]: 18.8 µg/mL (≈ 20.5 µM)
MIC [3]: < 0.3 µg/mL
MIC [4]: 150 µg/mL (≈ 164 µM)
MIC [5]: 0.6 µg/mL (≈ 0.656 µM)
MIC [6]: 2 µg/mL (≈ 2.19 µM)
MIC [7]: 4.7 µg/mL (≈ 5.14 µM)
MIC [8]: > 150 µg/mL
MIC [9]: 2.3 µg/mL (≈ 2.51 µM)
IC50 [10]: 18.3 µM
MIC [11]: 4.7 µg/mL (≈ 5.14 µM)
MIC [12]: 2.3 µg/mL (≈ 2.51 µM)
MIC [13]: > 128 µg/mL

CCC[C@@H]1C[C@@H](C(=O)N[C@H]([C@H]2O[C@H](SC)[C@H](O)[C@@H](O)[C@H]2O)[C@@H](C)SCCOCCSCC(=O)N[C@H](CO)[C@H](O)c2ccc([N+](=O)[O-])cc2)N(C)C1
MIC [1]: 18.8 µg/mL (≈ 24.1 µM)
MIC [2]: > 150 µg/mL
MIC [3]: 2.3 µg/mL (≈ 2.95 µM)
MIC [4]: 75 µg/mL (≈ 96.3 µM)
MIC [5]: 18.8 µg/mL (≈ 24.1 µM)
MIC [6]: 4 µg/mL (≈ 5.13 µM)
MIC [7]: 9.4 µg/mL (≈ 12.1 µM)
MIC [8]: > 150 µg/mL
MIC [9]: 18.8 µg/mL (≈ 24.1 µM)
IC50 [10]: 14.7 µM
MIC [11]: 75 µg/mL (≈ 96.3 µM)
MIC [12]: 18.8 µg/mL (≈ 24.1 µM)
MIC [13]: > 128 µg/mL

NC[C@H]1O[C@H](O[C@H]2[C@H](O)[C@@H](O[C@@H]3O[C@H](CSCCOCCSSCCOCCSCC(=O)N[C@H](CO)[C@H](O)c4ccc([N+](=O)[O-])cc4)[C@@H](O)[C@H](N)[C@H]3O)[C@H](N)C[C@@H]2N)[C@H](N)C[C@@H]1O
MIC [1]: 9.4 µg/mL (≈ 9.63 µM)
MIC [2]: 4.7 µg/mL (≈ 4.81 µM)
fold change (FC) [14]: 1.6
fold change (FC) [15]: 1.4
MIC [3]: 75 µg/mL (≈ 76.8 µM)
MIC [4]: 37.5 µg/mL (≈ 38.4 µM)
MIC [5]: 150 µg/mL (≈ 154 µM)
MIC [6]: 16 µg/mL (≈ 16.4 µM)
MIC [7]: 4.7 µg/mL (≈ 4.81 µM)
MIC [8]: 150 µg/mL (≈ 154 µM)
MIC [9]: 4.7 µg/mL (≈ 4.81 µM)
IC50 [10]: 1 µM
fold change (FC) [16]: 2.6
MIC [11]: 18.8 µg/mL (≈ 19.3 µM)
MIC [12]: 150 µg/mL (≈ 154 µM)
MIC [13]: 16 µg/mL (≈ 16.4 µM)

NC[C@H]1O[C@H](O[C@H]2[C@H](O)[C@@H](O[C@@H]3O[C@H](CSCCOCCSCC(=O)N[C@H](CO)[C@H](O)c4ccc([N+](=O)[O-])cc4)[C@@H](O)[C@H](N)[C@H]3O)[C@H](N)C[C@@H]2N)[C@H](N)C[C@@H]1O
MIC [1]: > 150 µg/mL
MIC [2]: 18.8 µg/mL (≈ 22.4 µM)
fold change (FC) [14]: 2
fold change (FC) [15]: 1.8
MIC [3]: > 150 µg/mL
MIC [4]: 150 µg/mL (≈ 179 µM)
MIC [5]: > 150 µg/mL
MIC [6]: 8 µg/mL (≈ 9.52 µM)
MIC [7]: > 150 µg/mL
MIC [8]: > 150 µg/mL
MIC [9]: 150 µg/mL (≈ 179 µM)
IC50 [10]: 1.49 µM
fold change (FC) [16]: 2.9
MIC [11]: > 150 µg/mL
MIC [12]: > 150 µg/mL
MIC [13]: 8 µg/mL (≈ 9.52 µM)

O=C(CSCCOCCSSCCOCCSCC(=O)N[C@H](CO)[C@H](O)c1ccc([N+](=O)[O-])cc1)N[C@H](CO)[C@H](O)c1ccc([N+](=O)[O-])cc1
MIC [1]: > 150 µg/mL
MIC [2]: > 150 µg/mL
MIC [3]: 75 µg/mL (≈ 96.3 µM)
MIC [4]: 150 µg/mL (≈ 193 µM)
MIC [5]: 0.6 µg/mL (≈ 0.77 µM)
MIC [6]: > 64 µg/mL
MIC [7]: 18.8 µg/mL (≈ 24.1 µM)
MIC [8]: > 150 µg/mL
MIC [9]: 150 µg/mL (≈ 193 µM)
IC50 [10]: 25.6 µM
MIC [11]: 9.4 µg/mL (≈ 12.1 µM)
MIC [12]: 75 µg/mL (≈ 96.3 µM)
MIC [13]: > 128 µg/mL

O=C(CSCCOCCSCC(=O)N[C@H](CO)[C@H](O)c1ccc([N+](=O)[O-])cc1)N[C@H](CO)[C@H](O)c1ccc([N+](=O)[O-])cc1
MIC [1]: > 150 µg/mL
MIC [2]: > 150 µg/mL
MIC [3]: > 150 µg/mL
MIC [4]: > 150 µg/mL
MIC [5]: > 150 µg/mL
MIC [6]: > 64 µg/mL
MIC [7]: > 150 µg/mL
MIC [8]: > 150 µg/mL
MIC [9]: > 150 µg/mL
IC50 [10]: 32.9 µM
MIC [11]: > 150 µg/mL
MIC [12]: > 150 µg/mL
MIC [13]: > 128 µg/mL

NC[C@H]1O[C@H](O[C@H]2[C@H](O)[C@@H](O[C@@H]3O[C@H](CSCCOCCSSCCOCCSC[C@H]4O[C@@H](O[C@@H]5[C@@H](O)[C@H](O[C@H]6O[C@H](CN)[C@@H](O)C[C@H]6N)[C@@H](N)C[C@H]5N)[C@H](O)[C@@H](N)[C@@H]4O)[C@@H](O)[C@H](N)[C@H]3O)[C@H](N)C[C@@H]2N)[C@H](N)C[C@@H]1O
MIC [1]: 9.4 µg/mL (≈ 8.01 µM)
MIC [2]: 2.3 µg/mL (≈ 1.96 µM)
fold change (FC) [14]: 2.4
fold change (FC) [15]: 2
MIC [3]: 37.5 µg/mL (≈ 32 µM)
MIC [4]: 9.4 µg/mL (≈ 8.01 µM)
MIC [5]: 37.5 µg/mL (≈ 32 µM)
MIC [6]: 16 µg/mL (≈ 13.6 µM)
MIC [7]: 18.8 µg/mL (≈ 16 µM)
MIC [8]: 37.5 µg/mL (≈ 32 µM)
MIC [9]: 0.6 µg/mL (≈ 0.511 µM)
IC50 [10]: 0.27 µM
fold change (FC) [16]: 4.1
MIC [11]: 37.5 µg/mL (≈ 32 µM)
MIC [12]: 75 µg/mL (≈ 63.9 µM)
MIC [13]: 64 µg/mL (≈ 54.5 µM)

Reference: ChEMBL document CHEMBL2417431, “Synthesis and evaluation of hetero- and homodimers of ribosome-targeting antibiotics: antimicrobial activity, in vitro inhibition of translation, and drug resistance” (J Med Chem, 2013)
